Cneo AK release: causes C. neoformans cell lysis. adenylate kinase release luminescence, 4 h; normalised: neutral wells 0, clomiphene wells 100. lysis activity, % at 15 µM. actives 0.2% (n = 360,000). AID 651654;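 active = mean lysis activity across replicates of at least 80%, whatever share of replicates individually reach that level; inactive = mean lysis activity below 80%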
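Test system: log-phase Cryptococcus neoformans yeast cells. Input: 5 × 10^6 yeast cells/mL. Medium: fresh YPD growth medium. Doses: single dose. Incubation: static 4 h at 37 °C with compound, 1 h detection. Measured by: luminescent adenylate kinase detection reagent. Read-out: signal increase indicating cell lysis. Benchmarks: Clomiphene.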
rRNA inh HTS: inhibits bacterial ribosomal RNA function over humanized ribosomes. E. coli WT GFP vs humanized-ribosome RFP mutants, fluorescence, 24 h; stronger effect = lower value; DMSO median 0, no signal -100. AID 720706. actives 1.6% (n = 350,000). GFP signal change (wild-type ribosome), % (concentration not given with the values);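 active = significant combined selectivity score with lowered wild-type GFP, culture density cut under 30%, mutant RFP and density less affected; inactive = any of these conditions unmet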
HIV Env fusion: HIV envelope-mediated fusion inhibition; actives 1.1% (n = 360,000); HeLa-JRFL Env/CEM21 cell fusion, luciferase; inhibition, % at 12.3 µM;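 active = mean replicate inhibition score of at least 50 and every replicate individually at or above 50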
CFTR F508del cor: CFTR F508del correction in bronchial cells; CFBE cells, YFP halide quenching; stimulated with forskolin plus potentiator P3; % fluorescence drop versus neutral controls; activity (quench increase), % at 7.58 µM; actives 0.36% (n = 350,000); AID 720511;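 active = mean added fluorescence quench of at least 8% versus neutral control, with both replicates also reaching 8%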;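 note: cells transiently co-express mutant CFTR-F508del with the halide-sensitive YFP; corrector assay measuring rescue of mutant channel to the surface after 24 h compound exposure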
miR-122 sensor: blocks miR-122 activity in Huh7 sensor cells; Huh7 miR-122 Renilla luciferase sensor, 48 h; neutral wells = 0, positive control = 100; activation (reporter increase), % at 12.5 µM; actives 0.3% (n = 340,000);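 active = mean replicate activation score at least 90 and every replicate individually at or above 90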;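 note: higher luciferase means less miR-122 activity so hits act as miR-122 inhibitors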
INS-1E GSIS act: GLuc luminescence reporter in INS-1E cells, primary screen for activators of glucose-dependent secretion of insulin; activation, % at 16.6 µM; actives 0.61% (n = 370,000); INS-1E GLuc reporter insulin secretion, 2-3 h;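 active = lowest replicate activation of at least 40%, so every replicate reaches that level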
A number is an active result; n = inactive; x = not tested or not shown. Hits are enriched below; roughly 3.1% of the tested compounds scored in any of these assays.

SMILES	Cneo AK release	rRNA inh HTS	HIV Env fusion	CFTR F508del cor	miR-122 sensor	INS-1E GSIS act
C[C@]12CCC3C(CC[C@H]4[C@@H](O)[C@H](O)CC[C@]34C)C1CCC2=O (stereo partly specified)	n	-22	n	n	n	x
CC(C)CC#Cc1ccc([C@H]2[C@@H](CO)N3CCCCN(C(=O)Cc4ccccn4)C[C@H]23)cc1	n	n	x	n	n	n
C[C@@H]1O[C@@H](O[C@@H]2C=C3CCC4C(CC[C@]5(C)[C@@H](c6ccc(=O)oc6)CC[C@]45O)[C@@]3(C)CC2)[C@H](O)[C@H](O)[C@H]1O (stereo partly specified)	n	x	65	n	n	n
O=C(Cc1cccnc1)N1CCCCN2[C@@H](CO)[C@@H](c3ccc(/C=C/c4ccccc4)cc3)[C@@H]2C1	n	n	x	n	n	n
C[C@]12CCC(=O)C=C1CC[C@@H]1[C@@H]2CC[C@]2(C)C(=O)CC[C@@H]12	n	n	x	n	n	x
CC=Cc1ccc2n(c1=O)C[C@@H]1[C@@H](CO)[C@H](C(=O)N(C)C)N[C@H]21 (mixture of isomers)	n	n	x	n	n	n
C[C@@H]1O[C@@H](O[C@@H]2C=C3CC[C@@H]4C(CC[C@]5(C)[C@@H](c6ccc(=O)oc6)CC[C@]45O)[C@@]3(C)CC2)[C@H](O)[C@H](O)[C@H]1O (stereo partly specified)	n	n	93	24	n	n
CC(C)NC(=O)N1CC2C(c3ccccc3)C(C1)N2C (stereo unspecified)	x	n	x	x	x	n
O=C(Cc1ccccc1)N1CCCCN2[C@H](C1)[C@@H](c1ccc(-c3ccccc3)cc1)[C@@H]2CO	n	n	x	n	n	n
O=C(O)C1C2c3ccccc3C(c3ccccc32)C1C(=O)Nc1ccccc1 (stereo unspecified)	n	n	n	n	n	n
COC(=O)[C@@H]1N[C@@H]2c3ccc(C4=CCCC4)c(=O)n3C[C@@H]2[C@H]1CO	n	n	x	x	x	n
COC(=O)[C@@H]1[C@@H](CO)[C@@H]2Cn3c(ccc(-c4ccccc4F)c3=O)[C@H]1N2C(=O)C1CC1	n	n	x	n	n	n
C[C@]12CC[C@@H](O)C[C@H]1CC[C@@H]1[C@@H]2CC[C@]2(C)C(=O)CC[C@@H]12	n	x	n	n	n	x
CCOc1cc(CNCCc2c[nH]c3ccccc23)cc(Cl)c1OCC	x	n	68	x	x	n
C=CCN1[C@@H]2CN(C(=O)NC(C)C)C[C@H]1C2c1ccc(Br)cc1 (stereo partly specified)	x	n	x	x	x	n
CCOc1c(Cl)cc(CNCCc2c[nH]c3ccccc23)cc1OC	x	n	64	n	n	n
CC1OC(OC2CC(O)C3(CO)C4C(O)CC5(C)C(C6=CC(=O)OC6)CCC5(O)C4CCC3(O)C2)C(O)C(O)C1O (stereo unspecified)	n	n	x	15	n	x
CCOc1ccc(NC(=O)C2C3c4ccccc4C(c4ccccc43)C2C(=O)O)cc1 (stereo unspecified)	x	-34	n	n	x	n
C[C@]12CCC(=O)C=C1CC[C@@H]1C2CC[C@]2(C)C(=O)CCC12 (stereo partly specified)	n	-38	n	n	n	n
C[C@@H]1O[C@@H](O[C@H]2C[C@@H](O)[C@]3(CO)[C@H]4[C@H](O)C[C@]5(C)[C@@H](C6COC(=O)C6)CC[C@]5(O)[C@@H]4CC[C@]3(O)C2)[C@H](O)[C@H](O)[C@H]1O (stereo partly specified)	n	x	n	n	114	x
FC(F)(F)CN1C[C@@H]2N[C@H](C1)C2c1ccc(Br)cc1 (stereo partly specified)	x	n	x	x	x	n
C[C@@H]1CN([C@H](C)CO)C(=O)c2c(c3ccccc3n2C)-c2ccccc2CO[C@H]1CN(C)C(=O)Oc1ccccc1	x	n	x	n	x	n
Oc1ccc(/C=N/NP(=S)(c2ccccc2)c2ccccc2)cc1O	n	-21	n	x	n	n
